Results as given in ChEMBL document CHEMBL1811845, “Modulation of GABAA-receptors by honokiol and derivatives: subtype selectivity and structure-activity relationship” (J Med Chem, 2011).

Experiments:
[1] = molecular target: T1, GABA-A receptor; GABA-A site (alpha1/beta2 interface) (Homo sapiens, UniProt P14867+P47870); experiment: Modulation of GABA Aalpha1beta2 receptor expressed in Xenopus laevis oocytes assessed as potentiation of GABA-induced chloride current at holding potential -70 mV by two-microelectrode voltage clamp technique; type: cell-based, Oocyte
T1 sequence (P14867 whole entry): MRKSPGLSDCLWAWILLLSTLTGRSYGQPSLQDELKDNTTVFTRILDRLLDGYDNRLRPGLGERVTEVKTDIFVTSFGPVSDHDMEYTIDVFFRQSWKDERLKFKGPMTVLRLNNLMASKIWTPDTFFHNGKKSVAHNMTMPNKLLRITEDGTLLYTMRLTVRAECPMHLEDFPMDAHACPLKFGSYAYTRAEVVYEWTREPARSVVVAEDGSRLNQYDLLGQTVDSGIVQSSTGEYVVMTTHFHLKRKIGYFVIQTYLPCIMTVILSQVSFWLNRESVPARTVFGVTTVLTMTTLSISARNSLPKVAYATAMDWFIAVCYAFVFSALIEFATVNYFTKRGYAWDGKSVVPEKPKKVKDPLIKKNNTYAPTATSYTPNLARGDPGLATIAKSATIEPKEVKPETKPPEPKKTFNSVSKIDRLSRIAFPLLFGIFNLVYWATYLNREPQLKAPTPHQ
T1 sequence (P47870 whole entry): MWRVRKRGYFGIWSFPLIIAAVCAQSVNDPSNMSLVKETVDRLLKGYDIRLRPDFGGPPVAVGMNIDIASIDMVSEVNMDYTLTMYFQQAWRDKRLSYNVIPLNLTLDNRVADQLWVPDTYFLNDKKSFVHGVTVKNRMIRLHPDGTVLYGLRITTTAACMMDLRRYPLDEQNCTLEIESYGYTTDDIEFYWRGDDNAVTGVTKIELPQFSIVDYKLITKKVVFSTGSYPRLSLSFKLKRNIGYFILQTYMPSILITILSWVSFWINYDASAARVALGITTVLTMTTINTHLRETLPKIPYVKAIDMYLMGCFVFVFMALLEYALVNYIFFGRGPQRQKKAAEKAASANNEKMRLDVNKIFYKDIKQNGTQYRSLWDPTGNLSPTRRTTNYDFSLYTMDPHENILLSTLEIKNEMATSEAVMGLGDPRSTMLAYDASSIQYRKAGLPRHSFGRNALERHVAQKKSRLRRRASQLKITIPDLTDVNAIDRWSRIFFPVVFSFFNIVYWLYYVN
In short: (§1)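 Stage V–VI Xenopus oocytes, defolliculated with 2 mg/mL collagenase, injected with α(1, 2, 3 or 5) and β2 cRNAs mixed 1:1, then kept at 18 °C in ND96 (pH 7.4). Enhancement = I(GABA+compound)/IGABA − 1. Curves were Hill-fitted for EC50. Bath DMSO was at most 0.3%, matched in controls.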

[2] = Octanol-water partition coefficient, log P of the compound; type: physicochemical; conditions: read-out: logP
[3] = molecular target: T2, Gamma-aminobutyric acid receptor subunit alpha-2/beta-2 (Homo sapiens, UniProt P47869+P47870); experiment: Modulation of GABA Aalpha2beta2 receptor expressed in Xenopus laevis oocytes assessed as potentiation of GABA-induced chloride current at holding potential -70 mV by two-microelectrode voltage clamp technique; type: cell-based, Oocyte; in short: as §1
T2 sequence (P47870 whole entry): T1 sequence (P47870 whole entry)
T2 sequence (P47869 whole entry): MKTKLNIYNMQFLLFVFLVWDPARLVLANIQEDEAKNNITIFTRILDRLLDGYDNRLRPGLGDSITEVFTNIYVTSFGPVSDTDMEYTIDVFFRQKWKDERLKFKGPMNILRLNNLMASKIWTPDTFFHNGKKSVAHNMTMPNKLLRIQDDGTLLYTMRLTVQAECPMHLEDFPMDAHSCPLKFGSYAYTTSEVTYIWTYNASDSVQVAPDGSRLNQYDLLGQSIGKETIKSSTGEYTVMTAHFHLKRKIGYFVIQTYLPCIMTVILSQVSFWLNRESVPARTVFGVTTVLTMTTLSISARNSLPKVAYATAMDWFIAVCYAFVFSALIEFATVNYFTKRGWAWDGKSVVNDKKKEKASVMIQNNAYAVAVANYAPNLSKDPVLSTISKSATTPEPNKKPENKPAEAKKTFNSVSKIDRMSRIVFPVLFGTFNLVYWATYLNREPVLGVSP

[4] = molecular target: T3, Gamma-aminobutyric acid receptor subunit alpha-3/ beta-2 (Homo sapiens, UniProt P34903+P47870); experiment: Modulation of GABA Aalpha3beta2 receptor expressed in Xenopus laevis oocytes assessed as potentiation of GABA-induced chloride current at holding potential -70 mV by two-microelectrode voltage clamp technique; type: cell-based, Oocyte; in short: as §1
T3 sequence (P47870 whole entry): T1 sequence (P47870 whole entry)
T3 sequence (P34903 whole entry): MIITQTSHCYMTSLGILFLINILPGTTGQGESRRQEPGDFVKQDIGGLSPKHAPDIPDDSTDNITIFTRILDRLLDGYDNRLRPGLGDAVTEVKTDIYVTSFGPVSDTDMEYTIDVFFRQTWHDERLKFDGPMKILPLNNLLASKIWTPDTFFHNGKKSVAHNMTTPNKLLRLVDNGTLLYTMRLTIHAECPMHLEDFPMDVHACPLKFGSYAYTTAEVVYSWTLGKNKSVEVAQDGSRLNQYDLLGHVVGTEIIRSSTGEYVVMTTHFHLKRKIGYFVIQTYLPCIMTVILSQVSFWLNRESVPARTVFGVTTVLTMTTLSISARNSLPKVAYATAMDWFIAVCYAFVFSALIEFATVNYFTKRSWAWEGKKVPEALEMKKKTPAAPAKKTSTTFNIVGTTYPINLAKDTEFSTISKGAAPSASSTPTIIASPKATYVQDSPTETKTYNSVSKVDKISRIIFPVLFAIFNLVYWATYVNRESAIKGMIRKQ

[5] = molecular target: T4, Gamma-aminobutyric acid receptor subunit alpha-5/beta-2 (Homo sapiens, UniProt P31644+P47870); experiment: Modulation of GABA Aalpha5beta2 receptor expressed in Xenopus laevis oocytes assessed as potentiation of GABA-induced chloride current at holding potential -70 mV by two-microelectrode voltage clamp technique; type: cell-based, Oocyte; in short: as §1
T4 sequence (P47870 whole entry): T1 sequence (P47870 whole entry)
T4 sequence (P31644 whole entry): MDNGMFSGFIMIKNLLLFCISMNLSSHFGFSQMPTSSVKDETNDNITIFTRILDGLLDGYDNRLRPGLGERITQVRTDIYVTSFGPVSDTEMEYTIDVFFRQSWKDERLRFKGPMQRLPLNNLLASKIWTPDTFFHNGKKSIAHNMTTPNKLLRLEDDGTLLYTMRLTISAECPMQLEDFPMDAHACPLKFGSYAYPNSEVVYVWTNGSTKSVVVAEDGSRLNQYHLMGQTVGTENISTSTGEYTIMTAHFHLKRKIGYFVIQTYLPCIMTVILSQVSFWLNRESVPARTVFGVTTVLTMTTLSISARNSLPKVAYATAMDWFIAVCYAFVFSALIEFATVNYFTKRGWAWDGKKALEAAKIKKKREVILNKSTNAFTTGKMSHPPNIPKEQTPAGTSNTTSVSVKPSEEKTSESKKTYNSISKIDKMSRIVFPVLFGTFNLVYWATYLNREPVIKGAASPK

[6] = molecular target: T5, GABA-A receptor; GABA-A site (alpha1/beta2 interface) (Homo sapiens) (UniProt P14867+P47870); experiment: Modulation of GABA Aalpha1beta2 receptor expressed in Xenopus laevis oocytes assessed as potentiation of GABA-induced chloride current at holding potential -70 mV by two-microelectrode voltage clamp technique relative to GABA; type: cell-based; conditions: Oocyte
In short: (§2)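 Oocytes were injected with α1, α2, α3 or α5 plus β2 cRNA at a 1:1 ratio and stored at 18 °C in ND96, pH 7.4. Enhancement was (I(GABA+compound)/IGABA)−1, and concentration-response data were Hill-fitted for EC50 and nH. Matched DMSO was ≤0.3%.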

[7] = molecular target: Gamma-aminobutyric acid receptor subunit alpha-2/beta-2 (Homo sapiens) (UniProt P47870+P47869); experiment: Modulation of GABA Aalpha2beta2 receptor expressed in Xenopus laevis oocytes assessed as potentiation of GABA-induced chloride current at holding potential -70 mV by two-microelectrode voltage clamp technique relative to GABA; type: cell-based; conditions: Oocyte; in short: as §2
[8] = molecular target: Gamma-aminobutyric acid receptor subunit alpha-3/ beta-2 (Homo sapiens) (UniProt P47870+P34903); experiment: Modulation of GABA Aalpha3beta2 receptor expressed in Xenopus laevis oocytes assessed as potentiation of GABA-induced chloride current at holding potential -70 mV by two-microelectrode voltage clamp technique relative to GABA; type: cell-based; conditions: Oocyte; in short: as §2
[9] = molecular target: Gamma-aminobutyric acid receptor subunit alpha-5/beta-2 (Homo sapiens) (UniProt P47870+P31644); experiment: Modulation of GABA Aalpha5beta2 receptor expressed in Xenopus laevis oocytes assessed as potentiation of GABA-induced chloride current at holding potential -70 mV by two-microelectrode voltage clamp technique relative to GABA; type: cell-based; conditions: Oocyte; in short: as §2
[10] = molecular target: T5, GABA-A receptor; GABA-A site (alpha1/beta2 interface) (Homo sapiens); experiment: Modulation of GABA Aalpha1beta2 receptor expressed in Xenopus laevis oocytes assessed as potentiation of GABA-induced chloride current at holding potential -70 mV at 30 uM by two-microelectrode voltage clamp technique relative to GABA; type: cell-based; conditions: Oocyte
In short: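 Single-concentration screen at 30 μM on α1β2 receptors (cRNA 1:1) in Xenopus oocytes. Enhancement was (I(GABA+compound)/IGABA)−1. DMSO was matched in control and test solutions, maximum 0.3% in the bath.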

[11] = test system: Oocyte; experiment: Modulation of GABA alpha1beta2gamma2s receptor expressed in Xenopus laevis oocytes assessed as potentiation of GABA-induced chloride current at holding potential -70 mV at 300 nM by two-microelectrode voltage clamp technique relative to GABA; type: cell-based
In short: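 Xenopus oocytes were injected with α1, β2 and γ2s cRNAs mixed 1:1:10 and stored at +18 °C in ND96 at pH 7.4. Chloride current was recorded by two-electrode voltage clamp at -70 mV and ambient temperature. Compound was co-applied with GABA at 3–7% of maximal current, set for each oocyte. Enhancement was calculated as (I(GABA+compound)/IGABA) − 1 with matched DMSO.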

Structure (SMILES) | EC50 [1] [µM] | logP [2] | EC50 [3] [µM] | EC50 [4] [µM] | EC50 [5] [µM] | Smax [6] [%] | Smax [7] [%] | Smax [8] [%] | Smax [9] [%] | Activity [10] [%] | Activity [11] [%]
C=CCc1cc(NC(C)=O)c(O)c(-c2ccc(OC)c(CC=C)c2)c1 | 3.8 | 4.75 | 7.9 | 9 | 2.3 | 2600 | 5200 | 3670 | 1010 | 2630 | –
CCCc1cc(N)c(O)c(-c2ccc(OC)c(CCC)c2)c1 | 9.2 | 5.38 | 3.2 | 8.4 | 5.3 | 2260 | 2980 | 2380 | 1870 | 2020 | –
CN1C(=O)CN=C(c2ccccc2)c2cc(Cl)ccc21 | – | – | – | – | – | – | – | – | – | – | 104
